Test results as given in PMC3156442 (Molecular bioSystems, 2010).

Columns and labels:
Jurkat cells [1] = assay: LDH release cytotoxicity; type: cell-based, human; conditions: 10 μM, 37 °C; for Cytotoxicity by LDH release (in words): 10 min or 60 min
In short: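 Jurkat cells exposed to 10 μM lipopeptide at 37 °C for 10 or 60 min, then the plate was centrifuged at 250 × g for 4 min. Released LDH in the supernatant was read using tetrazolium substrate (RT, 30 min, dark) at 490 nm. Controls were spontaneous release, lysis-solution maximum, volume correction and medium background. % cytotoxicity = (experimental − spontaneous)/(maximum − spontaneous) × 100. Triplicate.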

Jurkat cells [2] = assay: Cellular uptake of FITC-labelled LPs by flow cytometry; type: cell-based, human; conditions: 10 μM, 10 min, 37 °C

Row | SMILES | Cytotoxicity by LDH release (in words) (Jurkat cells [1]) | Cytotoxicity (LDH release, % of maximum) (Jurkat cells [1]; 60 min, triplicate, mean ± SD) [%] | Signal intensity relative to C14R11 (C14R11 set as 1) (Jurkat cells [2]) [fold]
1 | CCCCCCCCCCCC(=O)NCCC(=O)N[C@@H](CCCNC(=N)N)C(=O)N[C@@H](CCCNC(=N)N)C(=O)N[C@@H](CCCNC(=N)N)C(=O)N[C@@H](CCCNC(=N)N)C(=O)N[C@@H](CCCNC(=N)N)C(=O)N[C@@H](CCCNC(=N)N)C(=O)N[C@@H](CCCNC(=N)N)C(=O)N[C@@H](CCCCNC(=S)Nc1ccc2c(c1)C(=O)OC21c2ccc(O)cc2Oc2cc(O)ccc21)C(N)=O [C12R7] | didn’t exhibit any significant toxicity |  | 
2 | CCCCCCCCCCCCCC(=O)NCCC(=O)N[C@@H](CCCNC(=N)N)C(=O)N[C@@H](CCCNC(=N)N)C(=O)N[C@@H](CCCNC(=N)N)C(=O)N[C@@H](CCCNC(=N)N)C(=O)N[C@@H](CCCNC(=N)N)C(=O)N[C@@H](CCCNC(=N)N)C(=O)N[C@@H](CCCNC(=N)N)C(=O)N[C@@H](CCCCNC(=S)Nc1ccc2c(c1)C(=O)OC21c2ccc(O)cc2Oc2cc(O)ccc21)C(N)=O [C14R7] | didn’t exhibit any significant toxicity |  | 
3 | CCCCCCCCCCCCCC(=O)NCCC(=O)N[C@H](CCCNC(=N)N)C(=O)N[C@H](CCCNC(=N)N)C(=O)N[C@H](CCCNC(=N)N)C(=O)N[C@H](CCCNC(=N)N)C(=O)N[C@H](CCCNC(=N)N)C(=O)N[C@H](CCCNC(=N)N)C(=O)N[C@H](CCCNC(=N)N)C(=O)N[C@H](CCCNC(=N)N)C(=O)N[C@H](CCCNC(=N)N)C(=O)N[C@H](CCCNC(=N)N)C(=O)N[C@H](CCCNC(=N)N)C(=O)N[C@@H](CCCCNC(=S)Nc1ccc2c(c1)C(=O)OC21c2ccc(O)cc2Oc2cc(O)ccc21)C(N)=O [C14dR11] |  | 5.97 ± 0.9 | 5
4 | CCCCCCCCCCCCCCCC(=O)NCCC(=O)N[C@@H](CCCNC(=N)N)C(=O)N[C@@H](CCCNC(=N)N)C(=O)N[C@@H](CCCNC(=N)N)C(=O)N[C@@H](CCCNC(=N)N)C(=O)N[C@@H](CCCNC(=N)N)C(=O)N[C@@H](CCCNC(=N)N)C(=O)N[C@@H](CCCNC(=N)N)C(=O)N[C@@H](CCCCNC(=S)Nc1ccc2c(c1)C(=O)OC21c2ccc(O)cc2Oc2cc(O)ccc21)C(N)=O [C16R7] | didn’t exhibit any significant toxicity |  | 
